Source: ChEMBL document CHEMBL1147152, “Radiolabeled phenethylguanidines: novel imaging agents for cardiac sympathetic neurons and adrenergic tumors” (J Med Chem, 2007)

Tests used:
Blood = assay: Biodistribution in blood of Sprague-Dawley rat at 50 to 350 uCi, iv; format: ADME, organism-based; conditions: in vivo
[1] = Ratio of drug level in heart to blood in macaque rhesus monkey at 5.4 mCi, iv; format: ADME, organism-based, Macaca mulatta
Outline: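 Rhesus monkey PET: 5.4 mCi of the [¹¹C] tracer, given as an intravenous bolus via catheter to a 5.3 kg animal. Images were reconstructed by OSEM/3D-MAP, and tissue ratios were taken from the dynamic myocardial kinetics.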

Lung = assay: Biodistribution in lung of Sprague-Dawley rat at 50 to 350 uCi, iv; format: ADME, organism-based; conditions: in vivo
Muscle tissue = assay: Biodistribution in muscle of Sprague-Dawley rat at 50 to 350 uCi, iv; format: ADME, organism-based; conditions: in vivo
Heart = assay: Neuronal drug uptake rate in isolated Sprague-Dawley rat heart; format: ADME, tissue-based
Outline: (§1)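 Isolated working rat heart perfused with Krebs-Henseleit bicarbonate buffer plus 5 mM glucose, gassed 95% O₂/5% CO₂, with 54 μM corticosterone to block uptake-2. After 30 min stabilization, 10 min constant infusion of ¹¹C tracer (2.0-12.0 μCi/mL perfusate), then 120 min washout. Whole-heart activity read by coincidence CsF detectors and converted to apparent distribution volume. K_up (mL/min/g wet) taken as the linear slope of the 1-4 min infusion data. Clearance half-time (hr) from multi-exponential fit of the washout phase.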

[2] = Drug clearance rate in isolated Sprague-Dawley rat heart; format: ADME, tissue-based; outline: as §1
[3] = Biodistribution in left ventricle of Sprague-Dawley rat at 50 to 350 uCi, iv; format: ADME, organism-based, Heart left ventricle; conditions: in vivo
Liver = assay: Biodistribution in liver of Sprague-Dawley rat at 50 to 350 uCi, iv; format: ADME, organism-based; conditions: in vivo
Adrenal medulla = assay: Biodistribution in adrenal medulla of Sprague-Dawley rat at 50 to 350 uCi, iv; format: ADME, organism-based; conditions: in vivo
Spleen = assay: Biodistribution in spleen of Sprague-Dawley rat at 50 to 350 uCi, iv; format: ADME, organism-based; conditions: in vivo
PC-12 [4] = assay: Drug uptake in tumor of rat PC12 cells xenografted BALB/c nu/nu mouse at 0.34 mCi within 10 mins; conditions: in vivo
PC-12 [5] = assay: Drug uptake in heart of rat PC12 cells xenografted BALB/c nu/nu mouse at 0.34 mCi at 60 mins; conditions: in vivo, 1 h
Rhesus monkey [6] = assay: Ratio of drug level in heart to liver in macaque rhesus monkey at 4.9 mCi, iv; format: ADME, organism-based, Macaca mulatta; conditions: in vivo
Rhesus monkey [7] = assay: Ratio of drug level in heart to liver in macaque rhesus monkey at 4.8 mCi, iv; format: ADME, organism-based, Macaca mulatta; conditions: in vivo
[8] = Ratio of drug level in heart to blood in macaque rhesus monkey at 4.8 mCi, iv; format: ADME, organism-based, Macaca mulatta

Structure (SMILES) | Drug uptake (Blood) [% ID/g] | Kp [1] | Drug uptake (Lung) [% ID/g] | Drug uptake (Muscle tissue) [% ID/g] | Kup (Heart) [mL/min/g] | half-life [2] [h] | Drug uptake [3] [% ID/g] | Drug uptake (Liver) [% ID/g] | Drug uptake (Adrenal medulla) [% ID/g] | Drug uptake (Spleen) [% ID/g] | Drug uptake (PC-12 [4]) [% ID/g] | Drug uptake (PC-12 [5]) [% ID/g] | Ratio (Rhesus monkey [6]) | Ratio (Rhesus monkey [7]) | Kp [8]
C[C@H](N[11CH3])[C@H](O)c1cccc(O)c1 | 0.08 | 4.5 | 0.4 | 0.17 |  |  |  |  |  |  |  |  |  |  | 
N=[11C](N)NCCc1ccccc1F |  |  |  |  | 1.76 | 2.3 |  |  |  |  |  |  |  |  | 
N=[11C](N)NCCc1ccccc1 [[11C]PHENETHYLGUANIDINE] |  |  |  |  | 1.56 | 3.3 |  |  |  |  |  |  |  |  | 
N=[11C](N)NCCc1ccc(F)cc1 |  |  |  |  | 0.63 | 4.4 |  |  |  |  |  |  |  |  | 
N=[11C](N)NCCc1cc(O)ccc1F | 0.07 |  | 0.34 | 0.06 | 0.49 | > 20 | 1.01 | 0.92 | 0.46 | 0.43 |  |  |  |  | 
N=[11C](N)NCCc1ccc(O)cc1 | 0.16 |  | 0.68 | 0.14 | 1.64 | > 45 | 3.3 | 0.84 | 1.17 | 0.97 | 29 | 17 |  |  | 
N=[11C](N)NCC(O)c1cccc(O)c1 (centres undefined) | 0.14 |  | 0.75 | 0.07 | 0.3 | > 152 | 1.17 | 2.71 | 0.36 | 0.63 |  |  | 0.6 |  | 
N=[11C](N)NCCc1ccc(F)c(O)c1 | 0.08 |  | 0.56 | 0.07 | 0.72 | > 73 | 1.77 | 1.22 | 0.56 | 0.52 |  |  |  |  | 
N=[11C](N)NCCc1ccc(I)cc1 |  |  |  |  | 0.56 | 1.9 |  |  |  |  |  |  |  |  | 
[11CH3]NC[C@H](O)c1ccc(O)c(O)c1 [[11C]EPINEPHRINE] | 0.13 |  | 0.39 | 0.22 |  |  | 2.14 | 1.95 | 0.61 | 0.64 |  |  |  |  | 
N=[11C](N)NC[C@H](O)c1ccccc1 | 0.09 |  | 0.86 | 0.1 | 0.42 | 22 | 1.91 | 3.91 | 0.53 | 0.88 |  |  |  |  | 
COc1ccc(CCN[11C](=N)N)cc1 |  |  |  |  | 0.73 | 2.3 |  |  |  |  |  |  |  |  | 
N=[11C](N)NCCc1cccc(I)c1 |  |  |  |  | 1.1 | 2.4 |  |  |  |  |  |  |  |  | 
N=[11C](N)NCCc1cccc(O)c1 | 0.07 |  | 0.74 | 0.07 | 1.96 | > 102 | 2.28 | 0.89 | 0.88 | 0.63 |  |  |  | 4.4 | 4.7
N=[11C](N)NCCc1cccc(F)c1 |  |  |  |  | 0.24 | 1.9 |  |  |  |  |  |  |  |  | 
